This note sets out measurements from ChEMBL document CHEMBL4513216, “Probing the Open Global Health Chemical Diversity Library for Multistage-Active Starting Points for Next-Generation Antimalarials” (ACS Infect Dis, 2020).

A short description of this data set: Toxicity liver stage against HepG2, at 10uM. The format is cell-based. Also noted: test concentration 10 uM, cell line HepG2-A16-CD81EGFP. The following applies: human, HepG2-A16-CD81EGFP cells; read-out: INHIBITION
In short, it runs like this: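 Uninfected HepG2-A16-CD81EGFP cells, 3 × 10^3 per well, 1536-well, plated on prespotted compound at 10 μM final, parasite-free screening media added to match infected plates; puromycin 10 μM positive, DMSO 0.5% negative; run in parallel with 48 h PbLuc assay at 37 °C, 5% CO2; viability by CellTiter-Glo luminescence, normalized to controls.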
Regarding `Fc1ccccc1Sc1ccccc1CNC1=NCCN1`, the cytotoxicity at 10 µM was determined as 12.5%.

In the case of `COC(=O)c1ccc(C2SC(C)=Nc3c2c(=O)[nH]n3C2CCCC2)cc1` (centres undefined), the cytotoxicity at 10 µM came to 6.84%.

In the case of `CN1CCCC(C(=O)N2CCC(Oc3ccc(C#N)cn3)CC2)C1` (centres undefined), the cytotoxicity at 10 µM was -5.6%.

For the compound `CCS(=O)(=O)NCc1nc(C)cc(N2CCCCC2)n1`, the cytotoxicity at 10 µM was found to be 6.79%.

As to `CC1N(CC2CC2)C(=O)COC12CCN(C(=O)c1cccs1)CC2` (centres undefined), the cytotoxicity at 10 µM is -3.64%.

Consider `CN(C)c1ccc2c(c1)CN(C(=O)c1c[nH]cn1)C2c1cnco1` (centres undefined), for which the cytotoxicity at 10 µM was -0.234%.

Take `O=C(c1cc[nH]n1)N1CC[C@@H]2CN(Cc3cccnc3)S(=O)(=O)[C@@H]2CC1`: the cytotoxicity at 10 µM stood at 12.7%.

With `Cc1noc(C)c1CN1C[C@@H](OCC(=O)N(C)C)[C@H]2OCCC[C@H]21`, the cytotoxicity at 10 µM was 12.1%.

With `OCCCNc1nc(O)c2c(n1)-c1ccccc1CC21CCCCC1`, the cytotoxicity at 10 µM was 11.1%.

As to `CC(=O)Nc1ncc(S(=O)(=O)Nc2ccc(C)cc2)s1`, the cytotoxicity at 10 µM is 8.6%.

With `Cc1cc(C)nc(N2CCC(c3ccnc(N(C)C)n3)CC2)n1`, the cytotoxicity at 10 µM was 21.1%.

Consider `CN(C)c1nccc(C2CCN(c3ncccn3)CC2)n1`, for which the cytotoxicity at 10 µM came to 0.59%.

In the case of `c1cc(CNc2ncc(-c3cnccn3)c(C3CC3)n2)ccn1`, the cytotoxicity at 10 µM came to 24%.

As for `CCn1ccc(-c2cc(NCCCOc3cccc(C)c3)nc(C)n2)n1`, the cytotoxicity at 10 µM is -5.65%.

In the case of `O=C(NC1CC1)C1(Cc2ccccc2-c2ccncc2)CCOCC1`, the cytotoxicity at 10 µM was -3.83%.

With `Cc1ncsc1-c1nnc(C2CCN(Cc3ccc(Cl)cc3)CC2)o1`, the cytotoxicity at 10 µM was -4.41%.

Take `c1nc2c(c(NC3CCc4ncnn4C3)n1)CCC2` (centres undefined): the cytotoxicity at 10 µM was -40.7%.

In the case of `COc1ccc(CNCc2cc(Br)c3c(c2)OCO3)cc1`, the cytotoxicity at 10 µM was determined as 12.1%.

Consider `Cc1nn(C)c(C)c1S(=O)(=O)NCC1(C(N)=O)CCOCC1`, for which the cytotoxicity at 10 µM is 14.9%.

As to `N#Cc1cccn(CCOc2ccc(Cl)cc2)c1=O`, the cytotoxicity at 10 µM stood at 18.6%.

On to `COc1cc(CNCCn2cc(C)cn2)c2c(c1)CC(C)O2` (centres undefined), for which the cytotoxicity at 10 µM was determined as 19.1%.

Regarding `COc1cc(CNCCn2cccn2)c2c(c1)CC(C)O2` (centres undefined), the cytotoxicity at 10 µM came out at 13.7%.

Regarding `CC(NC(=O)COc1cccc[n+]1[O-])C1CC1` (centres undefined), the cytotoxicity at 10 µM is -6.66%.

On to `CC(C)(C)C(=O)Cn1nc(C2CC2)cc(C(F)(F)F)c1=O`, for which the cytotoxicity at 10 µM is -8.06%.

Take `CN(c1ccc(CNC(=O)c2c[nH]c(=O)c(Cl)c2)cc1)C1CCCCC1`: the cytotoxicity at 10 µM was determined as 88.9%.

On to `COCc1noc(C2(c3ccc(F)cc3)CCC2)n1`, for which the cytotoxicity at 10 µM worked out at 5.93%.

As for `Cc1cc(C(=O)NCc2ccccc2CN(C)Cc2ccco2)on1`, the cytotoxicity at 10 µM turned out to be 3.57%.

As for `Cc1ccc(CC(=O)NC(C)C(=O)N2CCS(=O)(=O)CC2)s1` (centres undefined), the cytotoxicity at 10 µM came to 11.2%.

For `CCOc1cc(CN(C)CCCC#N)ccc1OC(F)F`, the cytotoxicity at 10 µM was -10.3%.

`Cc1noc(CN2CC=C(c3c[nH]c4ncccc34)CC2)n1`: the cytotoxicity at 10 µM turned out to be 44.7%.

With `O=C(c1[nH]nc(C2CC2)c1Cl)N1CCN(S(=O)(=O)c2ccccc2)CC1`, the cytotoxicity at 10 µM was 16%.

On to `CC(NCc1cnc(C2CCC2)s1)c1cccc(-n2cccn2)c1` (centres undefined), for which the cytotoxicity at 10 µM came to 2.34%.

Regarding `Cc1cnn(CC2CCCN2c2ncnc3ccccc23)c1` (centres undefined), the cytotoxicity at 10 µM stood at 46.8%.

For `NC(=O)CCSc1ccccc1NCc1ccc(Cl)s1`, the cytotoxicity at 10 µM came out at 7.74%.

In the case of `CC(C)(C)c1nc(CNc2ccccc2SCCC(N)=O)cs1`, the cytotoxicity at 10 µM was 23.5%.

On to `c1ccc(CNc2ccccc2N2CCCC2)nc1`, for which the cytotoxicity at 10 µM stood at 10.9%.

In the case of `CN(Cc1cnccn1)S(=O)(=O)c1ccc(C(F)(F)F)nc1`, the cytotoxicity at 10 µM was -9.77%.

On to `CCCN(C)CC1CCN(c2ccc(Br)c(C)n2)C1` (centres undefined), for which the cytotoxicity at 10 µM is 14.8%.

Regarding `Cc1cc(C2CCCN(CC(=O)Nc3nc4c(s3)CCC4)C2)n[nH]1` (centres undefined), the cytotoxicity at 10 µM is -44.2%.

For `O=C(NC1CCN(CC2CC2)C1)c1ccc(N2CCC(O)CC2)cc1` (centres undefined), the cytotoxicity at 10 µM was -11.8%.

On to `Cc1ccc(CN2C[C@H](NC(=O)c3nccn3C)[C@H]3OCCC[C@H]32)o1`, for which the cytotoxicity at 10 µM was -85%.

As to `O=C(NCC1CC1)c1cc2c(s1)CCN2c1ncccn1`, the cytotoxicity at 10 µM is -101%.

As for `Cc1ccc(CN2CCCC3(CCN(Cc4ccc(C)o4)C3)C2)o1` (centres undefined), the cytotoxicity at 10 µM was -107%.

`CC1=N[C@@]2(CC[C@@H]3CN(C(=O)NCc4cccc(F)c4)C[C@@H]32)C(=O)N1`: the cytotoxicity at 10 µM is -73.4%.

For the compound `CSCC[C@@H](CO)Nc1ccc(-c2nc(-c3ccccc3F)no2)cn1`, the cytotoxicity at 10 µM amounted to 9.74%.

As for `O=C1O[C@@H]2CN(c3ccncc3)C[C@@H]2N1CCCc1ccc(F)cc1`, the cytotoxicity at 10 µM was -3.73%.

As for `CCOC(=O)c1ccc(N2CCN(Cc3c(C)nn(C)c3Cl)CC2)nc1`, the cytotoxicity at 10 µM came out at 20.5%.

With `Cc1nc(NCc2noc(C3CCCO3)n2)c2sccc2n1` (centres undefined), the cytotoxicity at 10 µM came out at 50.2%.

Regarding `Cc1nc(CNCc2cccnc2Oc2ccc(C)c(F)c2F)c[nH]1`, the cytotoxicity at 10 µM worked out at 6.87%.

With `FC(F)Oc1ccccc1CN1CCCC(c2nccn2CC2CC2)C1` (centres undefined), the cytotoxicity at 10 µM was determined as 6.64%.

`C[C@H](c1ccc(F)cc1)n1c(C2CCN(C)CC2)n[nH]c1=O`: the cytotoxicity at 10 µM worked out at 9.93%.

Consider `CCN1CCCC(CN(C)c2nccc(-c3ccc(C)nc3C)n2)C1` (centres undefined), for which the cytotoxicity at 10 µM was -13.5%.

Consider `CC(C)[C@H]1CN(c2ccncc2)C[C@@H]1NS(=O)(=O)N(C)C`, for which the cytotoxicity at 10 µM is 4.56%.

Regarding `O=C(c1scc2c1OCCO2)N1CCOC(CCc2ccccc2)C1` (centres undefined), the cytotoxicity at 10 µM was determined as 10.5%.

In the case of `CN(C)C1CCN(c2cc(-c3ccccc3)nc3ccnn23)C1` (centres undefined), the cytotoxicity at 10 µM was -53.5%.

As to `CN(C)C(=O)CN1CCCN(CC2CCOc3ccccc3C2)CC1` (centres undefined), the cytotoxicity at 10 µM was -3.42%.

Consider `Cn1cnnc1CC1CCN(Cc2nn(C)c3cccc(Cl)c23)CC1`, for which the cytotoxicity at 10 µM was -1.62%.

Turning to `COC[C@]1(O)CCN(C(=O)c2ccc(CN(C)C)o2)CC1(C)C`, the cytotoxicity at 10 µM was 4.35%.

Take `Cc1nn(C)cc1-c1ccnc(N(C)Cc2cnn(C)c2)n1`: the cytotoxicity at 10 µM was found to be 19.9%.

Turning to `CN(Cc1cccc(OCCO)c1)Cc1cccc2ncccc12`, the cytotoxicity at 10 µM was 26%.

For the compound `CSc1nccc(N2CCC(NCc3ccc4nsnc4c3)CC2)n1`, the cytotoxicity at 10 µM was determined as 28.3%.

For the compound `Cc1nc(C)c(C(=O)N2C[C@@H](C(=O)O)[C@H](C3CC3)C2)s1`, the cytotoxicity at 10 µM was determined as 7.53%.

In the case of `CCNC(=O)[C@@H]1C[C@@H](N)CN1Cc1ccc(Sc2ccc(C)cc2)o1`, the cytotoxicity at 10 µM is -53.4%.

Turning to `Cc1cccc2sc(NC(=O)CN3CCCC(O)(CO)C3)nc12` (centres undefined), the cytotoxicity at 10 µM stood at 16.9%.

Regarding `Cc1[nH]c2c(C)ccc(C)c2c1CC(=O)NCC(O)c1cccnc1` (centres undefined), the cytotoxicity at 10 µM was -2.11%.

As to `CCCN(CC)C(=O)c1cc(Cn2c(C)nc3ccccc32)[nH]n1`, the cytotoxicity at 10 µM came out at 36.7%.

Regarding `CC1(C)CN(C(=O)c2ncc(F)cc2F)CCC1(O)CN1CCOCC1` (centres undefined), the cytotoxicity at 10 µM was -8.37%.

For the compound `Cc1nn(C)c2nc(N3CCC(C(O)Cc4ccccc4)CC3)sc12` (centres undefined), the cytotoxicity at 10 µM was found to be 28.2%.

Regarding `Cc1nc(-c2cn(CCN)nn2)n(-c2ccc(C(F)(F)F)cc2)n1`, the cytotoxicity at 10 µM was -1.77%.

Regarding `CC(C)c1nc(CN(C)Cc2cnc(N3CCOCC3)nc2)no1`, the cytotoxicity at 10 µM was 10.1%.

With `COc1ccccc1N1CCN(C(=O)c2ccnc(N(C)C)c2)CC1`, the cytotoxicity at 10 µM was determined as 84.2%.

`COc1cc(C(=O)Nc2nc(C)no2)cc(Cl)c1OC`: the cytotoxicity at 10 µM was -4.29%.

For the compound `Cc1noc(C)c1C(=O)NCc1ccc(N2CCC(C)CC2)nc1`, the cytotoxicity at 10 µM was determined as 8.43%.

Take `O=C1NCCN1C1CCCN(Cc2coc(-c3ccc(F)cc3)n2)C1` (centres undefined): the cytotoxicity at 10 µM was determined as 8.63%.

In the case of `CC(C)c1n[nH]c(C(=O)Nc2ccncc2)c1Br`, the cytotoxicity at 10 µM came to 12.6%.

Regarding `Cc1cccc(NC2CCN(C(=O)Nc3cccc4[nH]ccc34)CC2)n1`, the cytotoxicity at 10 µM was -6.85%.

Turning to `CCOc1ccc(CN2CCN(C(=O)c3ccc(C)n3C)CC2)cc1`, the cytotoxicity at 10 µM came to 19.2%.

As for `CC(Cn1cccn1)NC(=O)N1CCN(Cc2cccnc2)CC1` (centres undefined), the cytotoxicity at 10 µM is -18.2%.

In the case of `Cc1cc(C[C@@H]2CCC[C@H]2NCc2ccccc2F)on1`, the cytotoxicity at 10 µM was -6.19%.

`CC1(C)CC(N(Cc2cccnc2)Cc2cccc(F)c2)CC(C)(C)N1`: the cytotoxicity at 10 µM was -6.41%.

`c1cncc(-c2ccc3c(c2)C2(CC3)CCN(c3nncs3)CC2)c1`: the cytotoxicity at 10 µM was found to be 13.1%.

With `Cn1cnc(S(=O)(=O)N2C[C@H]3CN(Cc4ccccn4)C[C@H]3C2)c1`, the cytotoxicity at 10 µM turned out to be 4.26%.

On to `CN(C)C(=O)[C@@]12CCO[C@@H]1CCN(Cc1ccc3c(c1)OCO3)C2`, for which the cytotoxicity at 10 µM worked out at 0.863%.

As to `CC(C)N1CCOCC2(CCCN(C(=O)c3cncn3C)C2)C1` (centres undefined), the cytotoxicity at 10 µM was -1.09%.

As for `Cc1nc2c(cc1C(=O)O)CCN(CC1CC1)CC2`, the cytotoxicity at 10 µM is -154%.

Consider `CCOC(=O)[C@]12CCCN(Cc3nccs3)C[C@H]1CN(C(C)C)C2`, for which the cytotoxicity at 10 µM is -8.81%.

As for `COCCN1CC2(CCOCC2)c2cc(NC(=O)C3CC=CC3)ccc21`, the cytotoxicity at 10 µM is -109%.

With `COCCN1CCc2cc(C(=O)NC(C)C)c(NCC(C)C)nc2CC1`, the cytotoxicity at 10 µM was -163%.

Take `O=C1CC2(CCCCN2C(=O)c2ccco2)CN1c1cccnc1` (centres undefined): the cytotoxicity at 10 µM is -1.69%.

With `c1cc(CNCc2ccc(-n3cncn3)nc2)cc(OC2CCCC2)c1`, the cytotoxicity at 10 µM turned out to be 2.3%.

On to `Cc1cccc(CN2C[C@@H]3OCCN(c4ccnc(N(C)C)n4)[C@@H]3C2)c1`, for which the cytotoxicity at 10 µM is -94.9%.

`CCOCCN1CCN(C=C2NN=C(c3occc3C)O2)CC1CC` (centres undefined): the cytotoxicity at 10 µM is -50.3%.

Regarding `Cc1[nH]n(C)c2nc(=O)cc(C(F)(F)C(F)(F)F)c1-2`, the cytotoxicity at 10 µM is -2.22%.

Regarding `NC1CCC(Nc2nccc(CCC(F)(F)F)n2)CC1` (centres undefined), the cytotoxicity at 10 µM was -15%.
